Experimental data reported in ChEMBL document CHEMBL5376013, “Design, synthesis and biological evaluation of novel morpholinopyrimidine-5-carbonitrile derivatives as dual PI3K/mTOR inhibitors” (RSC Med Chem, 2024).

Legend:
A549 = experiment: Antiproliferative activity against human A549 cells assessed as inhibition of cell growth by MTT assay; format: functional, cell-based
PC-3 = experiment: Antiproliferative activity against human PC-3 cells assessed as inhibition of cell growth by MTT assay; format: functional, cell-based
MCF7 = experiment: Antiproliferative activity against human MCF7 cells assessed as inhibition of cell growth by MTT assay; format: functional, cell-based
SR [1] = experiment: Antiproliferative activity against human SR cells assessed as inhibition of cell growth; format: functional, cell-based
Method in brief: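 SR leukemia cells from ATCC were cultured in DMEM with 10% FBS, 10 ug/ml insulin and 1% penicillin-streptomycin. Reconstituted MTT was added at 10% of culture volume for 2–4 h. Formazan was dissolved in solubilization solution and read at 570 nm. Viability was calculated as treated A570 over untreated A570 ×100, with dose-response curves.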

[2] = Inhibition of PI3K (unknown origin); parameters: species or system Homo sapiens
Method in brief: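 ELISA kit PI3 kinase assay with LY294002 as reference. Inhibitor preincubated 10 min before PIP2 substrate in kinase reaction buffer (25 µl final), 1 h reaction. Product detected by competition with biotinylated PIP3 for GRP1, with SA-HRP and TMB colour.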

SR [3] = experiment: cells; conditions: Homo sapiens
[4] = molecular target: Serine/threonine-protein kinase mTOR (Homo sapiens, UniProt P42345); experiment: Inhibition of mTOR (unknown origin) incubated for 1 hr by ELISA analysis
Method in brief: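 Glutathione-coated plate loaded with mTOR substrate (1 h, room temperature). mTOR with compound in 2X kinase assay buffer, 30 min at 30 °C, then stop solution. Phospho-p70S6K-T389 detected by primary antibody, then HRP conjugate (1 h each), TMB, A450 with 540 or 595 nm reference.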

[5] = Cytotoxicity against human PCS-800-011 cells assessed as inhibition of cell growth by MTT assay; format: toxicity, cell-based

For `O=S1(=O)CCc2nc(N3N=C(c4ccc(F)cc4)C[C@@H]3c3ccc(Cl)c(Cl)c3)nc(N3CCOCC3)c2C1`, the IC50 (A549) was 23.8 µM, the IC50 (PC-3) was 19.1 µM and the IC50 (MCF7) was 30.7 µM.

`COc1ccc(-c2nc(N/N=C/c3cccc(Br)c3)nc(N3CCOCC3)c2C#N)cc1` gave an IC50 (SR [1]) of 0.76 µM and an IC50 [2] of 6.09 µM.

Compound `COc1ccc(-c2nc(N/N=C/c3cccc(O)c3)nc(N3CCOCC3)c2C#N)cc1` has an IC50 (SR [1]) of 13.6 µM and an IC50 [2] of 6.09 µM.

`COc1ccc(-c2nc(N/N=C/c3ccc(O)c(OC)c3)nc(N3CCOCC3)c2C#N)cc1` gave an IC50 (SR [1]) of 4.37 µM and an IC50 [2] of 6.09 µM.

With `COc1cccc2c1C(=O)c1c(O)c3c(c(O)c1C2=O)C[C@@](O)(C(=O)CO)C[C@@H]3O[C@H]1C[C@H](N)[C@H](O)[C@H](C)O1` [DOXORUBICIN] the IC50 (SR [3]) was 0.59 µM.

`CO[C@H]1C[C@@H]2CC[C@@H](C)[C@@](O)(O2)C(=O)C(=O)N2CCCC[C@H]2C(=O)O[C@H]([C@H](C)C[C@@H]2CC[C@@H](OCCO)[C@H](OC)C2)CC(=O)[C@H](C)/C=C(\C)[C@@H](O)[C@@H](OC)C(=O)[C@H](C)C[C@H](C)/C=C/C=C/C=C/1C` [EVEROLIMUS] gave an IC50 [4] of 0.53 µM.

For `O=c1[nH]cc(F)c(=O)[nH]1` [FLUOROURACIL], the IC50 (SR [3]) was 7.38 µM.

In the case of `CN[C@@H]1C[C@H]2O[C@@](C)([C@@H]1OC)n1c3ccccc3c3c4c(c5c6ccccc6n2c5c31)C(=O)NC4` [STAUROSPORINE], the IC50 [5] is reported as 18.3 µM.
